CYP2C19 inh = blockers of cytochrome P450 2C19 activity – biochemical, luminescence, ADME assay, primary screen; CYP2C19 Supersomes, luciferin-H EGE luminescence, 30 min; inhibition, % at 5 µM; 96,000 tested, 21% active; AID 778, 2007;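 active = CYP2C19 inhibition above a set limit at 5 µM in the primary screen, cut at about 50% in these data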;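 also: plate controls were negative control wells for no effect and 2.5 mM tranylcypromine positive control for full effect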
Target sequence (P33261 whole entry, looked up): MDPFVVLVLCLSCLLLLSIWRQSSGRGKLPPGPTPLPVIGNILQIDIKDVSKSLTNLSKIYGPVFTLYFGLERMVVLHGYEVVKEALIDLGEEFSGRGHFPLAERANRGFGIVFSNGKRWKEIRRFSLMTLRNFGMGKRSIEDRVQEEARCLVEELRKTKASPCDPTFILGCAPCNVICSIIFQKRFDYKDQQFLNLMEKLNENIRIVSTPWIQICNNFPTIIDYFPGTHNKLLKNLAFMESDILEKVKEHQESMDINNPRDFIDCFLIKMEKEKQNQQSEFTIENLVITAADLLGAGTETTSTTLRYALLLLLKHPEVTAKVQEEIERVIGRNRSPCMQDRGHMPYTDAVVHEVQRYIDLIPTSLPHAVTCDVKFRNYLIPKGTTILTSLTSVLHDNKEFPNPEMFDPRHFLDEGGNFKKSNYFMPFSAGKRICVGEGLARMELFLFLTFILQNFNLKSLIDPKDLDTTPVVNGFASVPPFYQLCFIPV
CYP2C9 activ = human CYP2C9 activators, primary screen, biochemical, luminescence; recombinant CYP2C9, luciferin-H conversion; hits give high values; factor 1 = untreated enzyme, 0 = blocked; activation factor at 5 µM; 96,000 tested, 1.4% active; AID 1024, 2008;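 active = activation factor of 2 or more for CYP2C9 at a 5 µM dose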;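 also: 0 = sulfaphenazole-blocked wells and 1 = vehicle-only wells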
CYP2C19 act = human CYP2C19 activators, primary screen, biochemical, luminescence. activation factor at 5 µM. recombinant CYP2C19, luciferin-H EGE luminescence; hits give high values; 0 = fully inhibited enzyme, 1 = untreated enzyme. 96,000 tested, under 10 active;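 active = activation factor of at least 2 at 5 µM in the primary screen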;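 also: 0 = wells with 2.5 mM tranylcypromine and 1 = vehicle-only wells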
Cav3 T inh = Cav3.2 calcium influx blockers – cell-based, Fluo-4 calcium fluorescence, FDSS, MLSMR library, primary screen; Voltage-dependent T-type calcium channel subunit alpha-1H (Homo sapiens), O95180; Cav3.2-expressing cells; hits give low values; B-score at 10 µM; 100,000 tested, 4% active; AID 449739, 2010;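 active = single-dose well whose peak fluorescence ratio is a statistical outlier from its plate by either plate-standardised score or position-corrected B-score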
Rev-RRE block = HIV-1 Rev-RRE binding inhibitors, primary screen, biochemical, FRET, protein-RNA interaction. P05866. Rev peptide-RRE RNA binding. inhibition, % at 8 µM. 97,000 tested, 0.79% active;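 active = inhibition above the screen-wide mean plus 3 SD, cut at about 35% in these data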;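 also: 0% = median DMSO wells and 100% = median Neomycin B control wells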
Target sequence (P05866 whole entry, looked up): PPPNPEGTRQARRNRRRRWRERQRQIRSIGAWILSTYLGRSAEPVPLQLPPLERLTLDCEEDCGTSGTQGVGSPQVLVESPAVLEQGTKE
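Test system – labelled RRE RNA duplex and labelled Rev peptide · Reagent – labelled Rev peptide · Doses – one concentration, 8 µM nominal · Incubation – 5 + 15 min at 25 °C · Signal – FRET fluorescence readout · Read-out basis – % inhibition of FRET ratio versus controls · Control set – DMSO wells as 0% and neomycin B wells as 100% inhibition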
CYP2C9 inh = blockers of cytochrome P450 2C9 activity – biochemical, luminescence, ADME assay, primary screen. CYP2C9 Supersomes, luciferin-H conversion. inhibition, % at 5 µM. 96,000 tested, 20% active. AID 777, 2007;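 active = blocking of liver enzyme CYP2C9 beyond about 50% at 5 µM, limit read from the data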
Active calls of the source: *; [ ] = dose if it differs, or a comment. Shown are actives, neighbours in structure and some others; about 27% of the full set was active somewhere.

Cc1ccc(-c2csc(NC(CO)c3nc4ccccc4n3CCOCCO)n2)cc1 (configuration not stated) was read as Cav3 T inh -0.67.
`CCOc1ccc(C(=O)NCC(=O)OCC(=O)Nc2ccccc2OC)cc1` gave CYP2C19 inh 46, CYP2C9 activ 1.2, CYP2C19 act 0.5, Cav3 T inh 1.2, Rev-RRE block 4 and CYP2C9 inh -21.
Screening COc1cccc(CNC(=O)c2ccc3nc[nH]c3c2)c1 returned CYP2C19 inh 38, CYP2C9 activ 1.1, CYP2C19 act 0.6, Cav3 T inh -0.68, Rev-RRE block 6 and CYP2C9 inh -8.
`NC(=O)C1CC(=O)N(Cc2ccc3c(c2)OCO3)C(=Nc2ccccc2)S1` (configuration not stated) gave CYP2C19 inh 96*, CYP2C9 activ 0.5, CYP2C19 act 0, Cav3 T inh 0.11, Rev-RRE block 9 and CYP2C9 inh 52*.
For CCOC(=O)c1[nH]c2ccc(OC)cc2c1NC(=O)C(C)N1CCSCC1 (configuration not stated) the results were CYP2C19 inh 81*, CYP2C9 activ 0.2, CYP2C19 act 0.2, Cav3 T inh -2.1, Rev-RRE block 4 and CYP2C9 inh 84*.
For CC(C)c1nnc(NC(=O)c2cccnc2)s1 the results were CYP2C19 inh -7, CYP2C9 activ 0.9, CYP2C19 act 1.1, Cav3 T inh 0.098, Rev-RRE block 9 and CYP2C9 inh 8.
`O=C1c2oc3ccc(Cl)cc3c(=O)c2C(c2cccc(Br)c2)N1CCO` (configuration not stated) gave CYP2C19 inh 50*, CYP2C9 activ 0.7, CYP2C19 act 0.5, Cav3 T inh -4.1, Rev-RRE block 8 and CYP2C9 inh 34.
CCc1nnc(NC(=O)CSc2nc3ccccc3s2)s1 was read as CYP2C19 inh 19, CYP2C9 activ 0.4, CYP2C19 act 0.8, Cav3 T inh -2.9, Rev-RRE block 4 and CYP2C9 inh 58*.
For Cc1nn(-c2ccccc2)c(Cl)c1C(=O)Nc1nnc(C2CCCC2)s1 the results were CYP2C19 inh 44, CYP2C9 activ 0.1, CYP2C19 act 0.6, Cav3 T inh -5* and CYP2C9 inh 94*.
Screening COc1ccccc1CN1CCN(S(=O)(=O)c2ccccc2)CC1 returned CYP2C19 inh 62*, CYP2C9 activ 0.4, CYP2C19 act 0.4, Cav3 T inh -0.77, Rev-RRE block 7 and CYP2C9 inh 63*.
`Cc1ccc(C(=O)NCCSc2ccccc2)cc1S(=O)(=O)Nc1ccccc1` gave CYP2C19 inh 60*, CYP2C9 activ 0.3, CYP2C19 act 0.4, Cav3 T inh -5.8*, Rev-RRE block 11 and CYP2C9 inh 73*.
For CCc1ccc(NC(=O)CSc2nnc(Cc3cccn3C)n2-c2ccc(F)cc2)cc1 the results were CYP2C19 inh 22, CYP2C9 activ 0.2, CYP2C19 act 0.8, Cav3 T inh -4.1* and CYP2C9 inh 76*.
For Cc1csc(SCC(=O)Nc2cccc3nsnc23)n1 the results were CYP2C19 inh 55*, CYP2C9 activ 0.2, CYP2C19 act 0.4, Cav3 T inh -3.2, Rev-RRE block -4 and CYP2C9 inh 77*.
Screening O=C(c1cccnc1)N1C2CCC1CC(O)(c1ccc(F)cc1)C2 (configuration not stated) returned CYP2C19 inh 52*, CYP2C9 activ 0.9, CYP2C19 act 0.5, Cav3 T inh -0.062, Rev-RRE block 5 and CYP2C9 inh 12.
O=C(/C=C/c1cc([N+](=O)[O-])ccc1OC(F)F)NCc1ccc(F)cc1 was read as CYP2C19 inh 34, CYP2C9 activ 1.1, CYP2C19 act 0.7, Cav3 T inh -6.1*, Rev-RRE block 2 and CYP2C9 inh -7.
For O=C([C@H](Cc1ccc(O)cc1)n1cc(CCO)nn1)N1CCNCC1 the results were Cav3 T inh 1.3.
CN(C)C(=O)c1cc(Cl)ccc1Sc1cc(Cl)ccc1Cl was read as CYP2C19 inh 97*, CYP2C9 activ 0.2, CYP2C19 act 0, Rev-RRE block 7 and CYP2C9 inh 84*.
Screening COc1cc(OC)nc(Oc2ccccc2C(=O)Oc2ccc(F)cc2Cl)n1 returned CYP2C19 inh 33, CYP2C9 activ 0.6, CYP2C19 act 0.7, Cav3 T inh -1.5, Rev-RRE block 8 and CYP2C9 inh 42.
O=C(CSc1ccc2nnc(-c3ccccn3)n2n1)Nc1ccc2c(c1)OCO2 was read as CYP2C19 inh 2, CYP2C9 activ 0.7, CYP2C19 act 1, Cav3 T inh 1.3, Rev-RRE block 4 and CYP2C9 inh 31.
For COc1ccc(-c2nnc(SCC(=O)Nc3ncc(C)s3)n2-c2ccccc2)cc1OC the results were CYP2C19 inh 62*, CYP2C9 activ 0.5, CYP2C19 act 0.4, Cav3 T inh 0.46, Rev-RRE block -6 and CYP2C9 inh 51*.
O=C(c1cnc(N2CCN(c3ncccn3)CC2)c2ccccc12)N1CCN(c2ccccn2)CC1 was read as CYP2C19 inh 68*, CYP2C9 activ 0.2, CYP2C19 act 0.3, Cav3 T inh -0.38, Rev-RRE block 3 and CYP2C9 inh 80*.
Screening CCCc1cc(=O)[nH]c(SCCOC(=O)c2ccccc2)n1 returned CYP2C19 inh 54*, CYP2C9 activ 0.3, CYP2C19 act 0.5, Rev-RRE block 14 and CYP2C9 inh 71*.
Screening Cc1cccc(/C=N/n2c(C)cc(C)c(C#N)c2=O)c1 returned Cav3 T inh -0.16 and Rev-RRE block 6.
O=C(NCCc1csc(-c2ccccc2)n1)c1ccc(Br)o1 was read as CYP2C19 inh 100*, CYP2C9 activ 0.4, CYP2C19 act 0, Cav3 T inh -3.3, Rev-RRE block 5 and CYP2C9 inh 61*.
O=C1CC(Sc2nnnn2C2CCCCC2)C(=O)N1c1ccccc1 (configuration not stated) was read as Cav3 T inh 0.098 and Rev-RRE block 2.
c1ccc(NC2=Nc3ccccc3CS2)cc1 was read as CYP2C19 inh 31, CYP2C9 activ 0.8, CYP2C19 act 0.7, Cav3 T inh -1.1, Rev-RRE block -2 and CYP2C9 inh 15.
For CSCC[C@H](NC(=O)c1ccc(Cl)c(S(=O)(=O)N2CCCC2)c1)c1nc2ccccc2[nH]1 the results were CYP2C19 inh 59*, CYP2C9 activ 0.3, CYP2C19 act 0.4, Cav3 T inh -2.6, Rev-RRE block 6 and CYP2C9 inh 68*.

Assay outcomes: PubChem, several laboratories
